Source: ChEMBL document CHEMBL1122897, “Tetracyclic pyridazines as potential psychopharmacological agents” (J Med Chem, 1985)
Values belong to the compound of their own block, whether it stands above or below them.

Legend:
Format in all cases: functional
Mus musculus [1] = species on record: Mus musculus; assay: In vitro activity for the ability to inhibit the uptake of Serotonin into mouse cortical slices; value ranges from 2.6-6.7
How it was run: (§1)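 Slices (60 mg cortical, 20 mg striatal) from untreated white mice (18–22 g) incubated with test compound, 0.2 nmol [3H]NE and 0.2 nmol [14C]-5-HT simultaneously, 0.48 μmol pargyline, 11 μmol glucose in 2.0 mL Krebs-Henseleit pH 7.4, 5 min under O2 with 6.5% CO2. 3H and 14C counted separately by liquid scintillation; active uptake = portion blocked by 3 × 10^-4 M cocaine.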

Mus musculus [2] = species on record: Mus musculus; assay: In vitro activity for the ability to inhibit the uptake of Norepinephrine into mouse cortical slices; value ranges from 2.2-5.5; how it was run: as §1
Mus musculus [3] = assay: Ability to inhibit the uptake of Norepinephrine into mouse cortical slices 1 hour after intraperitoneal injection ex vivo at a dose of >128
How it was run: (§2)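 Ex vivo: white mice (18–22 g), four per dose, given test drug intraperitoneally; 1 h later cerebral cortical plus striatal slices incubated 5 min with 0.2 nmol [3H]NE and 0.2 nmol [14C]-5-HT, pargyline, glucose in Krebs-Henseleit buffer pH 7.4 under O2/6.5% CO2. Dual-channel scintillation counting of dissolved slices; active uptake defined as cocaine (3 × 10^-4 M)-inhibitable.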

Mus musculus [4] = assay: Ability to inhibit the uptake of Serotonin into mouse cortical slices 1 hour after intraperitoneal injection ex vivo at a dose of >128; how it was run: as §2
Mus musculus [5] = assay: Ability to inhibit the uptake of Norepinephrine into mouse cortical slices 1 hour after intraperitoneal injection ex vivo; value ranges from […]; conditions: ip; how it was run: as §2
Mus musculus [6] = assay: Ability to inhibit the uptake of Serotonin into mouse cortical slices 1 hour after intraperitoneal injection ex vivo value ranges from 27-224; conditions: ip; how it was run: as §2
Mus musculus [7] = species on record: Mus musculus; assay: In vitro activity for the ability to inhibit the uptake of Norepinephrine into mouse cortical slices; value ranges from 1.1-4.4; how it was run: as §1
Mus musculus [8] = species on record: Mus musculus; assay: In vitro activity for the ability to inhibit the uptake of Serotonin into mouse cortical slices; value ranges from 0.8-3.0; how it was run: as §1
Mus musculus [9] = species on record: Mus musculus; assay: In vitro activity for the ability to inhibit the uptake of Norepinephrine into mouse cortical slices at a dose of >25; how it was run: as §1
Mus musculus [10] = species on record: Mus musculus; assay: In vitro activity for the ability to inhibit the uptake of Serotonin into mouse cortical slices; value ranges from 0.3-1.0; how it was run: as §1
Mus musculus [11] = assay: Ability to inhibit the uptake of Serotonin into mouse cortical slices 1 hour after intraperitoneal injection ex vivo at concentration of 102 uM/Kg; how it was run: as §2
Mus musculus [12] = assay: Ability to inhibit the uptake of Norepinephrine into mouse cortical slices 1 hour after intraperitoneal injection ex vivo at a dose of 102; how it was run: as §2
Mus musculus [13] = species on record: Mus musculus; assay: In vitro activity for the ability to inhibit the uptake of Norepinephrine into mouse cortical slices Value ranges from […]; how it was run: as §1
Mus musculus [14] = species on record: Mus musculus; assay: In vitro activity for the ability to inhibit the uptake of Serotonin into mouse cortical slices at a dose of 27; how it was run: as §1
Mus musculus [15] = assay: Ability to inhibit the uptake of Norepinephrine into mouse cortical slices 1 hour after intraperitoneal injection ex vivo at a dose of >106; how it was run: as §2
Mus musculus [16] = assay: Ability to inhibit the uptake of Serotonin into mouse cortical slices 1 hour after intraperitoneal injection ex vivo at a dose > 106; how it was run: as §2
Mus musculus [17] = species on record: Mus musculus; assay: In vitro activity for the ability to inhibit the uptake of Serotonin into mouse cortical slices; value ranges from […]; how it was run: as §1
Mus musculus [18] = species on record: Mus musculus; assay: In vitro activity for the ability to inhibit the uptake of Norepinephrine into mouse cortical slices; value ranges from 2.3-7.0; how it was run: as §1
Mus musculus [19] = assay: Ability to inhibit the uptake of Norepinephrine into mouse cortical slices 1 hour after intraperitoneal injection ex vivo at a dose of >117; how it was run: as §2
Mus musculus [20] = assay: Ability to inhibit the uptake of Serotonin into mouse cortical slices 1 hour after intraperitoneal injection ex vivo at a dose of >117; how it was run: as §2
Mus musculus [21] = assay: Ability to inhibit the uptake of Norepinephrine into mouse cortical slices 1 hour after intraperitoneal injection ex vivo; value ranges from 11-23; conditions: ip; how it was run: as §2
Mus musculus [22] = assay: Ability to inhibit the uptake of Serotonin into mouse cortical slices 1 hour after intraperitoneal injection ex vivo; conditions: ip; how it was run: as §2
Mus musculus [23] = species on record: Mus musculus; assay: In vitro activity for the ability to inhibit the uptake of Serotonin into mouse cortical slices; value ranges from 2.0-6.4; how it was run: as §1
Mus musculus [24] = species on record: Mus musculus; assay: In vitro activity for the ability to inhibit the uptake of Norepinephrine into mouse cortical slices; value ranges from 0.2-1.0; how it was run: as §1
Mus musculus [25] = assay: Ability to inhibit the uptake of Norepinephrine into mouse cortical slices 1 hour after intraperitoneal injection ex vivo; conditions: ip
Mus musculus [26] = species on record: Mus musculus; assay: (§3) In vitro activity for the ability to inhibit the uptake of Norepinephrine into mouse cortical slices.; conditions: read-out: ED50 (the source's name)
How it was run: (§4)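 Slices from untreated white mice (18–22 g), four animals per dose: 60 mg cortical plus 20 mg striatal, with test compound in the bath. Simultaneous uptake of [3H]NE and [14C]-5-HT (0.2 nmol each), with 0.48 μmol pargyline and 11 μmol glucose in 2.0 mL Krebs-Henseleit buffer, pH 7.4. Incubation 5 min under O2/6.5% CO2. Separate 3H and 14C channels; active uptake is the portion inhibited by 3 × 10^-4 M cocaine.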

Mus musculus [27] = species on record: Mus musculus; assay: (§5) In vitro activity for the ability to inhibit the uptake of Serotonin into mouse cortical slices.; conditions: read-out: ED50 (the source's name); how it was run: as §4
Mus musculus [28] = species on record: Mus musculus; assay: as §3; how it was run: as §1
Mus musculus [29] = species on record: Mus musculus; assay: as §5; how it was run: as §1

- EC50 (Mus musculus [1]): 4.2 µM
- EC50 (Mus musculus [2]): 3.5 µM
Structure (SMILES): CN(C)CCc1nnc2ccccc2c1-c1cccc(Cl)c1
- Inhibition (Mus musculus [3]): 49%
- Inhibition (Mus musculus [4]): 42%

- EC50 (Mus musculus [7]): 2.2 µM
- EC50 (Mus musculus [8]): 1.6 µM
Structure (SMILES): CN(C)CC/C=C1\c2ccccc2CCc2cccc(N)c21
- ED50 (Mus musculus [5]): 15 µmol/kg
- ED50 (Mus musculus [6]): 55 µmol/kg

- EC50 (Mus musculus [10]): 0.5 µM
Structure (SMILES): CN(C)CC/C=C(\c1cccc(Cl)c1)c1ccccc1N
- Inhibition (Mus musculus [9]): 37%
- Inhibition (Mus musculus [11]): 55%
- Inhibition (Mus musculus [12]): 33%

- EC50 (Mus musculus [13]): 6.6 µM
Structure (SMILES): CN(C)CCc1nnc2cccc3c2c1-c1ccccc1CC3
- Inhibition (Mus musculus [14]): 46%
- Inhibition (Mus musculus [15]): 13%
- Inhibition (Mus musculus [16]): 11%

- EC50 (Mus musculus [17]): 7.3 µM
- EC50 (Mus musculus [18]): 3.8 µM
Structure (SMILES): CN(C)CCc1nnc2cccc3c2c1-c1cc(Cl)ccc1S3
- Inhibition (Mus musculus [19]): 27%
- Inhibition (Mus musculus [20]): 16%

- EC50 (Mus musculus [23]): 3.5 µM
- EC50 (Mus musculus [24]): 0.7 µM
Structure (SMILES): CN(C)CC/C=C1\c2cc(Cl)ccc2Sc2cccc(N)c21
- ED50 (Mus musculus [21]): 16 µmol/kg
- ED50 (Mus musculus [22]): > 99 µmol/kg

Structure (SMILES): CN(C)CCC=C1c2ccccc2CCc2ccccc21 [AMITRIPTYLINE]
- ED50 (Mus musculus [25]): 144 µmol/kg
- ED50 (Mus musculus [22]): > 144 µmol/kg
- EC50 (Mus musculus [26]): 5.4 µM
- EC50 (Mus musculus [27]): 2.9 µM

- EC50 (Mus musculus [28]): 0.07 µM
- EC50 (Mus musculus [29]): 12 µM
Structure (SMILES): CNCCCN1c2ccccc2CCc2ccccc21 [DESIPRAMINE]
- ED50 (Mus musculus [22]): > 132 µmol/kg

- EC50 (Mus musculus [28]): 1.3 µM
- EC50 (Mus musculus [29]): 0.3 µM
Structure (SMILES): CN(C)CCCN1c2ccccc2CCc2ccccc21 [IMIPRAMINE]
- ED50 (Mus musculus [25]): 63 µmol/kg
- ED50 (Mus musculus [22]): 126 µmol/kg
